Activity calls are given as the source filed them. The rule behind the calls is not given here.
Tests used:
HCT-116 [1] = assay: Drug metabolism in human HCT116 cells assessed as quercetin level at 30 uM after 3 hrs by HPLC analysis; type: ADME, cell-based; details: hct-116, 3 h
In short: (§1)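 MCF-7 or HCT116 cells were seeded at 2×10^5 per well and grown 24 h at 37 °C, 5% CO2, then given 30 µM conjugate. At 1, 3, 6 and 12 h cells were PBS-washed, trypsinized, sonicated and filtered. Lysates were run on C18 HPLC (UV 340 nm). Each species is reported as a percentage of integrated peak area; peaks were identified by MALDI-TOF MS.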

MCF7 [2] = assay: Cytotoxicity against human MCF7 cells at 1 to 100 uM after 12 hrs by MTT assay; type: functional, cell-based
In short: (§2)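 MCF-7 or HCT116 cells were seeded at 5×10^3 per well in DMEM with 10% FBS and grown 1 day at 37 °C, 5% CO2. Compounds in 1% DMSO were added at 1, 5, 10, 50, 100 or 250 µM. Viability was read by MTT after 12 h; each assay was done three times.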

HCT-116 [3] = assay: Drug metabolism in human HCT116 cells assessed as 7-O-POC-Q level at 30 uM after 6 hrs by HPLC analysis; type: ADME, cell-based; details: hct-116, 6 h; in short: as §1
HCT-116 [4] = assay: Drug metabolism in human HCT116 cells assessed as quercetin sulfate level at 30 uM after 1 hr by HPLC analysis; type: ADME, cell-based; details: hct-116, 1 h; in short: as §1
MCF7 [5] = assay: Drug metabolism in human MCF7 cells assessed as 7-O-POC-Q level at 30 uM after 3 hrs by HPLC analysis; type: ADME, cell-based; details: mcf7, 3 h; in short: as §1
HCT-116 [6] = assay: Cytotoxicity against human HCT116 cells at 1 to 100 uM after 12 hrs by MTT assay; type: functional, cell-based; in short: as §2
[7] = Metabolic stability in human HCT116 cells assessed as compound remaining at 30 uM after 6 hrs by HPLC analysis; type: ADME, cell-based, HCT-116; details: read-out: Stability; in short: as §1
HCT-116 [8] = assay: Drug metabolism in human HCT116 cells assessed as quercetin sulfate level at 30 uM after 3 hrs by HPLC analysis; type: ADME, cell-based; details: hct-116, 3 h; in short: as §1
HCT-116 [9] = assay: Drug metabolism in human HCT116 cells assessed as quercetin sulfate level at 30 uM after 12 hrs by HPLC analysis; type: ADME, cell-based; details: hct-116, 12 h; in short: as §1
MCF7 [10] = assay: Drug metabolism in human MCF7 cells assessed as quercetin level at 30 uM after 12 hrs by HPLC analysis; type: ADME, cell-based; details: mcf7, 12 h; in short: as §1
[11] = Metabolic stability in human MCF7 cells assessed as compound remaining at 30 uM after 1 hr by HPLC analysis; type: ADME, cell-based; details: read-out: Stability; in short: as §1
HCT-116 [12] = assay: Drug metabolism in human HCT116 cells assessed as quercetin-glucuronide level at 30 uM after 3 hrs by HPLC analysis; type: ADME, cell-based; details: hct-116, 3 h; in short: as §1
[13] = Metabolic stability in human MCF7 cells assessed as compound remaining at 30 uM after 3 hrs by HPLC analysis; type: ADME, cell-based; details: read-out: Stability; in short: as §1
[14] = Metabolic stability in human MCF7 cells assessed as compound remaining at 30 uM after 6 hrs by HPLC analysis; type: ADME, cell-based; details: read-out: Stability; in short: as §1
HCT-116 [15] = assay: Drug metabolism in human HCT116 cells assessed as 7-O-POC-Q level at 30 uM after 1 hr by HPLC analysis; type: ADME, cell-based; details: hct-116, 1 h; in short: as §1
HCT-116 [16] = assay: Drug metabolism in human HCT116 cells assessed as quercetin-glucuronide level at 30 uM after 1 hr by HPLC analysis; type: ADME, cell-based; details: hct-116, 1 h; in short: as §1
HCT-116 [17] = assay: Drug metabolism in human HCT116 cells assessed as quercetin-glucuronide level at 30 uM after 12 hrs by HPLC analysis; type: ADME, cell-based; details: hct-116, 12 h; in short: as §1
[18] = Metabolic stability in human HCT116 cells assessed as compound remaining at 30 uM after 1 hr by HPLC analysis; type: ADME, cell-based, HCT-116; details: read-out: Stability; in short: as §1
HCT-116 [19] = assay: Drug metabolism in human HCT116 cells assessed as quercetin-glucuronide level at 30 uM after 6 hrs by HPLC analysis; type: ADME, cell-based; details: hct-116, 6 h; in short: as §1
MCF7 [20] = assay: Drug metabolism in human MCF7 cells assessed as quercetin sulfate level at 30 uM after 1 hr by HPLC analysis; type: ADME, cell-based; details: mcf7, 1 h; in short: as §1
HCT-116 [21] = assay: Drug metabolism in human HCT116 cells assessed as quercetin level at 30 uM after 1 hr by HPLC analysis; type: ADME, cell-based; details: hct-116, 1 h; in short: as §1
HCT-116 [22] = assay: Drug metabolism in human HCT116 cells assessed as quercetin level at 30 uM after 6 hrs by HPLC analysis; type: ADME, cell-based; details: hct-116, 6 h; in short: as §1
[23] = Metabolic stability in human HCT116 cells assessed as compound remaining at 30 uM after 3 hrs by HPLC analysis; type: ADME, cell-based, HCT-116; details: read-out: Stability; in short: as §1
[24] = Drug degradation in DMEM cell-free cell culture medium assessed as formation of 3-O-POC-Q at 50 uM after 24 hrs by HPLC analysis; type: physicochemical
In short: (§3)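 Conjugates diluted from a 10 mM DMSO stock to 50 µM final in cell-free culture medium (DMEM with 10% FBS), held at 37 °C. Samples were taken at 0, 1, 3, 6, 12, 24, 48 and 96 h, vortexed, and run on C18 reverse-phase HPLC with an acetonitrile/0.1% formic acid gradient at 1 mL/min, detected by UV at 340 nm.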

[25] = Half life of the compound in PBS buffer at pH 7.4 at 50 uM by HPLC analysis; type: physicochemical
In short: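 Compound at 50 µM in PBS pH 7.4, incubated at 37 °C. Aliquots were drawn at 0, 1, 3, 6, 12, 24, 48 and 96 h and analysed by C18 reverse-phase HPLC with an acetonitrile/0.1% formic acid gradient, detected by UV at 340 nm.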

MCF7 [26] = assay: Drug metabolism in human MCF7 cells assessed as quercetin-glucuronide level at 30 uM after 12 hrs by HPLC analysis; type: ADME, cell-based; details: mcf7, 12 h; in short: as §1
[27] = Half life of the compound in DMEM cell-free cell culture medium at 50 uM by HPLC analysis; type: physicochemical; in short: as §3
[28] = Solubility of the compound in PBS buffer at 0.5 to 300 uM; type: physicochemical
In short: (§4)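 DMSO stocks ([…]–10 mM) were serially diluted into PBS pH 7.4 or DMEM with 10% FBS to final 0.5, 5, 25, 50, 100, 200 µM (2% DMSO) and 300 µM (3% DMSO). Solubility was judged by forward light scattering in a laser nephelometer.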

HCT-116 [29] = assay: Drug metabolism in human HCT116 cells assessed as 7-O-POC-Q level at 30 uM after 12 hrs by HPLC analysis; type: ADME, cell-based; details: hct-116, 12 h; in short: as §1
MCF7 [30] = assay: Drug metabolism in human MCF7 cells assessed as 3-O-POC-Q level at 30 uM after 12 hrs by HPLC analysis; type: ADME, cell-based; details: mcf7, 12 h; in short: as §1
MCF7 [31] = assay: Metabolic stability in human MCF7 cells assessed as compound remaining at 30 uM after 12 hrs by HPLC analysis; type: ADME, cell-based; details: mcf7, 12 h; in short: as §1
[32] = Metabolic stability in human HCT116 cells assessed as compound remaining at 30 uM after 12 hrs by HPLC analysis; type: ADME, cell-based, HCT-116; details: read-out: Stability; in short: as §1
HCT-116 [33] = assay: Drug metabolism in human HCT116 cells assessed as 7-O-POC-Q level at 30 uM after 3 hrs by HPLC analysis; type: ADME, cell-based; details: hct-116, 3 h; in short: as §1
MCF7 [34] = assay: Drug metabolism in human MCF7 cells assessed as quercetin sulfate level at 30 uM after 12 hrs by HPLC analysis; type: ADME, cell-based; details: mcf7, 12 h; in short: as §1
HCT-116 [35] = assay: Drug metabolism in human HCT116 cells assessed as quercetin sulfate level at 30 uM after 6 hrs by HPLC analysis; type: ADME, cell-based; details: hct-116, 6 h; in short: as §1
[36] = Solubility of the compound in DMEM cell-free cell culture medium up to 100 uM; type: physicochemical; in short: as §4
MCF7 [37] = assay: Drug metabolism in human MCF7 cells assessed as 7-O-POC-Q level at 30 uM after 12 hrs by HPLC analysis; type: ADME, cell-based; details: mcf7, 12 h; in short: as §1
MCF7 [38] = assay: Drug metabolism in human MCF7 cells assessed as 7-O-POC-Q level at 30 uM after 6 hrs by HPLC analysis; type: ADME, cell-based; details: mcf7, 6 h; in short: as §1

Structure (SMILES): CC(C)OC(=O)OCOc1cc(O)c2c(=O)c(OCOC(=O)OC(C)C)c(-c3ccc(O)c(O)c3)oc2c1
- Stability (HCT-116 [1]): Stable
- Activity (MCF7 [2]): Active
- Stability (HCT-116 [3]): Stable
- Stability (HCT-116 [4]): Stable
- Stability (MCF7 [5]): Stable
- Activity (HCT-116 [6]): Active
- remaining at 6 h, 30 µM [7]: 20%
- Stability (HCT-116 [8]): Stable
- Stability (HCT-116 [9]): Stable
- Stability (MCF7 [10]): Stable
- remaining at 1 h, 30 µM [11]: 25%
- Stability (HCT-116 [12]): Stable
- remaining at 3 h, 30 µM [13]: 6%
- remaining at 6 h, 30 µM [14]: 1%
- Stability (HCT-116 [15]): Stable
- Stability (HCT-116 [16]): Stable
- Stability (HCT-116 [17]): Stable
- remaining at 1 h, 30 µM [18]: 64%
- Stability (HCT-116 [19]): Stable
- Stability (MCF7 [20]): Stable
- Stability (HCT-116 [21]): Stable
- Stability (HCT-116 [22]): Stable
- remaining at 3 h, 30 µM [23]: 47%
- Drug degradation [24]: Active
- half-life at 50 µM [25]: > 96 h
- Stability (MCF7 [26]): Stable
- half-life at 50 µM [27]: 24 h
- solubility [28]: Insoluble
- Stability (HCT-116 [29]): Stable
- Stability (MCF7 [30]): Stable
- Stability (MCF7 [31]): Stable
- remaining at 12 h, 30 µM [32]: 3%
- Stability (HCT-116 [33]): Stable
- Stability (MCF7 [34]): Stable
- Stability (HCT-116 [35]): Stable
- solubility [36]: soluble
- Stability (MCF7 [37]): Stable
- Stability (MCF7 [38]): Stable
